Assay [1] addresses T1, Amyloid-beta precursor protein (Homo sapiens, UniProt P05067). The assay is described as follows: Inhibition of human biotinylated amyloid beta (1 to 42) oligomerization assessed as decrease in oligomer abundance measured after 1 hr by ELISA. (In general: ELISA stands for enzyme-linked immunosorbent assay.)
Assay [2] concerns the target T1, Amyloid-beta precursor protein. The assay is described as follows: Inhibition of human amyloid beta (1 to 40) fibrillization at 100 uM measured every 15 mins for 100 hrs by Thioflavin-T fluorescence assay relative to control. Put shortly:
(§1)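 Aβ40 monomerized in HFIP (1 mg/mL), dried under argon, diluted to 20 μM final in 20 mM Tris, 8 μM ThT, 0.3 M NaCl, pH 7.4. Compounds added in DMSO, triplicate; DMSO-only control taken as 100% aggregation. ThT fluorescence (ex 450/em 482 nm) read every 15 min for ~100 h; percent inhibition versus control, averaged over three independent samples.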

Assay [3] shares this target. The assay is described as follows: Inhibition of human amyloid beta (1 to 40) fibrillization at 20 uM measured every 15 mins for 100 hrs by Thioflavin-T fluorescence assay relative to control. The gist of the method:
as §1

Each structure is given as a SMILES string.

T1 sequence (P05067 whole entry): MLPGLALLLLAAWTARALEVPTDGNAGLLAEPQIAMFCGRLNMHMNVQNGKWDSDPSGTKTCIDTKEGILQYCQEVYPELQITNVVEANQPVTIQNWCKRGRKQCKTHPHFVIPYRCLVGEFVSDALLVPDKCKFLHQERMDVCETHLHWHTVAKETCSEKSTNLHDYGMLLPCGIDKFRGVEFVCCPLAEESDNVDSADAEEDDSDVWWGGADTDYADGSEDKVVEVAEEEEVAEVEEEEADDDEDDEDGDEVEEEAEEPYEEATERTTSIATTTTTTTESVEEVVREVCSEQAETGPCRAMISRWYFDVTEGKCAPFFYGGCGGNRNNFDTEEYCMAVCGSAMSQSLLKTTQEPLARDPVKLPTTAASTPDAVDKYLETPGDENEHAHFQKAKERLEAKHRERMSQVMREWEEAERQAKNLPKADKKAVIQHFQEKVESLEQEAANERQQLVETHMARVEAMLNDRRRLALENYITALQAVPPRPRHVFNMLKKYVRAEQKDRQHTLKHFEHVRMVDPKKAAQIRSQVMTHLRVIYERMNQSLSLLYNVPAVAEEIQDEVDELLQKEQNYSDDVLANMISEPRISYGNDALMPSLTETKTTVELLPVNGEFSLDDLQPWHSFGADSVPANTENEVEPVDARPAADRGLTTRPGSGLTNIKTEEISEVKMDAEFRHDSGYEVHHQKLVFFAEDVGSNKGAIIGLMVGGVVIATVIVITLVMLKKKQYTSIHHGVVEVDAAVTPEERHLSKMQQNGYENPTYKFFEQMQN

Turning to `COc1ccc(CNC(=O)CCNC(=O)/C=C/c2ccc(OCc3ccccc3)c(OC)c2)cc1`, the IC50 (usually the point on the concentration scale where inhibition reaches its midpoint) in assay [1] (read-out: IC50) came to 54.2 µM.

With `COc1cc(/C=C/c2cnco2)ccc1OCc1ccccc1`, the IC50 result in assay [1] was “Not Active”.

`COc1cc(/C=C/C(=O)N(C)C)ccc1OCc1ccccc1`: the inhibition (usually the percentage by which the read-out fell short of the control) in assay [2] was determined as 0%. Besides, the IC50 in assay [1] (read-out: IC50) was found to be 24.6 µM.

Regarding `CCCN(CCC)C(=O)/C=C/c1ccc(O)c(OC)c1`, in assay [1] (read-out: IC50), the IC50 was 98.8 µM.

As to `COc1cc(/C=C/C(=O)N2CC(C(=O)NCc3ccc(F)cc3)C2)ccc1OCc1ccccc1`, the IC50 in assay [1] (read-out: IC50) came to 3.65 µM.

Turning to `CCCN(CCC)C(=O)/C=C/c1ccc(OC)c(OC)c1`, in assay [1] (read-out: IC50), the IC50 stood at 45.3 µM.

In the case of `COc1cc(/C=C/C(=O)N2CC(C(=O)NCc3ccccc3)C2)ccc1OCc1ccccc1`, the figures for the inhibition in assay [3] and in assay [2] were 14.8% and 48.2%, respectively. For the same compound, in assay [1] (read-out: IC50), the IC50 came to 3.13 µM.

On to `COc1cc(/C=C/C(=O)N(C)OC)ccc1OCc1ccccc1`, for which, in assay [1] (read-out: IC50), the IC50 is 79.9 µM.

Turning to `COc1cc(/C=C/C(=O)N2CCOCC2)ccc1OCc1ccccc1`, the IC50 in assay [1] (read-out: IC50) was determined as 78.1 µM.

For the compound `COc1cc(/C=C/CN2CCCCC2)ccc1OCc1ccccc1`, the inhibition in assay [3] came out at 0.29%; in assay [2], 22.3%. In assay [1] (read-out: IC50), the IC50 was 10.6 µM.

On to `COc1cc(/C=C/C(=O)NCc2ccco2)ccc1OCc1ccccc1`, for which the IC50 entry in assay [1] is on record as “Not Active”.

For `COc1cc(/C=C/C(=O)N2CCCCC2)ccc1OCc1ccccc1`, the inhibition stood at 7.28% in assay [3] and 13.4% in assay [2]. For the same compound, the IC50 in assay [1] (read-out: IC50) worked out at 27.9 µM.

Regarding `CCN(CC)C(=S)/C=C/c1ccc(OCc2ccccc2)c(OC)c1`, the IC50 result in assay [1] was “Not Active”.

As to `COc1cc(/C=C/C(=O)NCCC(=O)N2CCCCC2)ccc1OCc1ccccc1`, the IC50 in assay [1] (read-out: IC50) came out at 8.17 µM.

As for `COc1cc(/C=C/C(=O)N2CC(C(=O)N3CC(F)(F)C3)C2)ccc1OCc1ccccc1`, the IC50 in assay [1] (read-out: IC50) was found to be 21.8 µM.

In the case of `COc1cc(/C=C/C(O)C(F)(F)F)ccc1OCc1ccccc1` (stereo not given), the inhibition in assay [3] is 0%; in assay [2] it was 44.1%. Also, the IC50 entry in assay [1] is given as “Not Active”.

Turning to `CCCN(CCC)C(=O)/C=C/c1ccc(OCc2cc(F)cc(F)c2)c(OC)c1`, the IC50 result in assay [1] is “Not Active”.

As to `COc1cc(/C=C/C(=O)N2CC(C(=O)NCc3ccco3)C2)ccc1OCc1ccccc1`, the IC50 in assay [1] (read-out: IC50) is 3.61 µM.

Turning to `COc1cc(/C=C/C(=O)N2CC(C(=O)N3CCOCC3)C2)ccc1OCc1ccccc1`, the IC50 in assay [1] (read-out: IC50) worked out at 35.7 µM.

On to `COc1cc(/C=C/C(=O)NCCOc2ccccc2)ccc1OCc1ccccc1`, for which, in assay [1], the IC50 entry is listed as “Not Active”.

As for `COc1cc([C@H]2C[C@@H]2C(=O)N2CCCCC2)ccc1OCc1ccccc1`, the inhibition turned out to be 0% in assay [3] and 13.3% in assay [2]. Further, the IC50 in assay [1] (read-out: IC50) is 18.7 µM.

Consider `COc1ccc(CNC(=O)C2CN(C(=O)/C=C/c3ccc(OCc4ccccc4)c(OC)c3)C2)cc1`, for which the IC50 in assay [1] (read-out: IC50) was 4.78 µM.

For the compound `COc1cc(/C=C/C(=O)N2CCCC2)ccc1OCc1ccccc1`, in assay [1] (read-out: IC50), the IC50 stood at 65.1 µM.

As for `CCCN(CCC)C(=O)/C=C/c1ccc(OCc2ccccc2)c(OC)c1`, the inhibition was 9.35% in assay [3] and 17% in assay [2]. Also, in assay [1] (read-out: IC50), the IC50 is 12.4 µM.

In assay [2], `COc1cc(/C=C/C(=O)Nc2nnn[nH]2)ccc1OCc1ccccc1` had an inhibition of 0%. Besides, the IC50 in assay [1] (read-out: IC50) was 98.5 µM.

Consider `CCN(CC)C(=O)/C=C/c1ccc(O)c(OC)c1`, for which the IC50 in assay [1] (read-out: IC50) amounted to 205 µM.

For the compound `COc1cc(/C=C/c2nnn[nH]2)ccc1OCc1ccccc1`, the inhibition in assay [2] was determined as 9.56%. The IC50 result in assay [1] is listed as “Not Active”.

In assay [2], `COc1cc([C@H]2C[C@@H]2C(=O)N(C)C)ccc1OCc1ccccc1` registered an inhibition of 8.81%. The IC50 in assay [1] (read-out: IC50) was found to be 45.8 µM.

Take `COc1cc(/C=C/C(=O)O)ccc1O` [FERULATE]: the inhibition in assay [3] stood at 9.75%; in assay [2] it was 36.8%. For the same compound, in assay [1] (read-out: IC50), the IC50 was determined as 226 µM.

For `COc1cc(/C=C/C(=O)N2CCN(c3ccccc3)CC2)ccc1OCc1ccccc1`, the IC50 entry in assay [1] was “Not Active”.

For the compound `COc1cc(/C=C/C(=O)NCCC(=O)NCc2ccccc2)ccc1OCc1ccccc1`, the half-inhibitory concentration (IC50) in assay [1] (read-out: IC50) worked out at 81.6 µM.

With `COc1cc(/C=C/C(=O)N2CCC[C@H]2C(=O)NCCOc2ccccc2)ccc1OCc1ccccc1`, the IC50 in assay [1] (read-out: IC50) came to 8.59 µM.

As to `COc1cc(/C=C/C(=O)N2CCC[C@@H]2C(=O)NCc2ccccc2)ccc1OCc1ccccc1`, in assay [1] (read-out: IC50), the IC50 came to 17.8 µM.

On to `COc1cc(/C=C/C(=O)N2CC(F)(F)C2)ccc1OCc1ccccc1`, for which, in assay [1] (read-out: IC50), the IC50 worked out at 107 µM.

Take `COc1cc(/C=C/C(=O)NCc2ccccc2)ccc1OCc1ccccc1`: in assay [1], the IC50 entry is recorded as “Not Active”.

As to `COc1cc(/C=C/C(=O)NCCC(=O)NCCOc2ccccc2)ccc1OCc1ccccc1`, the IC50 in assay [1] (read-out: IC50) was found to be 17.9 µM.

In assay [2], `CCN(CC)C(=O)CCc1ccc(OCc2ccccc2)c(OC)c1` displayed an inhibition of 6.49%. For the same compound, the IC50 in assay [1] (read-out: IC50) was 34.9 µM.

For the compound `CCN(CC)C(=O)/C=C/c1ccc(OCc2ccccc2)c(OC)c1`, the inhibition in assay [2] was 0%. Also, the IC50 in assay [1] (read-out: IC50) stood at 39.3 µM.

For the compound `COc1cc(/C=C/C(=O)N2CCC[C@H]2C(=O)NCc2ccccc2)ccc1OCc1ccccc1`, in assay [1] (read-out: IC50), the IC50 turned out to be 18.7 µM.

With `CCCN(CCC)C(=O)/C=C/c1ccc(OCc2cc(OC)cc(OC)c2)c(OC)c1`, the IC50 result in assay [1] was “Not Active”.

Turning to `COc1ccc(CNC(=O)[C@@H]2CCCN2C(=O)/C=C/c2ccc(OCc3ccccc3)c(OC)c2)cc1`, in assay [1] (read-out: IC50), the IC50 was 19.2 µM.

On to `CCN(CC)C(=O)C1CN(C(=O)/C=C/c2ccc(OCc3ccccc3)c(OC)c2)C1`, for which the IC50 in assay [1] (read-out: IC50) came out at 12.8 µM.

Consider `COc1cc(-c2cncn2Cc2ccccc2)ccc1OCc1ccccc1`, for which the figures for the inhibition in assay [3] and in assay [2] were 2.21% and 27.5%, respectively. Besides, the IC50 result in assay [1] is given as “Not Active”.

Consider `CCN(CC)C(=O)/C=C/c1ccc(OCc2cccnc2)c(OC)c1`, for which the IC50 entry in assay [1] was “Not Active”.

With `COc1cc(/C=C/C(=O)N2CC(C(=O)NCCOc3ccccc3)C2)ccc1OCc1ccccc1`, the inhibition in assay [3] turned out to be 5.5%; in assay [2] it was 20.6%. Also, the IC50 in assay [1] (read-out: IC50) stood at 1.8 µM.

Consider `COc1cc(/C=C/C(=O)N2CCC[C@H]2C(=O)N2CCCCC2)ccc1OCc1ccccc1`, for which the half-maximal inhibitory concentration (IC50) in assay [1] (read-out: IC50) turned out to be 17.1 µM.

Take `CCN(CC)C(=O)/C=C/c1ccc(OCc2cscn2)c(OC)c1`: the IC50 result in assay [1] is “Not Active”.

With `CCCN(CCC)C(=O)/C=C/c1ccc(OCCCOc2ccccc2)c(OC)c1`, the IC50 result in assay [1] is “Not Active”.

As for `COc1cc(/C=C/C(=O)N2CCC[C@@H]2C(=O)NCCOc2ccccc2)ccc1OCc1ccccc1`, the IC50 in assay [1] (read-out: IC50) is 16.8 µM.

On to `CCN(CC)C(=O)/C=C/c1ccc(O)c(O)c1`, for which the inhibition in assay [3] was 73.1%; in assay [2], 91.9%. Besides, in assay [1] (read-out: IC50), the IC50 worked out at 119 µM.

Consider `CCN(CC)C(=O)/C=C/c1ccc(OS(=O)(=O)c2ccc(C)cc2)c(OC)c1`, for which the inhibition was determined as 1.95% in assay [3] and 3.62% in assay [2]. For the same compound, the concentration for half-maximal inhibition (IC50) in assay [1] (read-out: IC50) was 10.6 µM.

As to `COc1cc(/C=C/C(=O)N2CC(C(=O)N3CCCCC3)C2)ccc1OCc1ccccc1`, the IC50 in assay [1] (read-out: IC50) was found to be 10.6 µM.

For `COc1cc(-c2cncn2CCC(=O)NCCOc2ccccc2)ccc1OCc1ccccc1`, the figures for the inhibition in assay [3] and in assay [2] were 5.98% and 13.8%, respectively. For the same compound, in assay [1] (read-out: IC50), the half-maximal inhibitory concentration (IC50) stood at 7.76 µM.

As for `COc1cc(-c2cncn2CCC(=O)NCCc2ccccc2)ccc1OCc1ccccc1`, the inhibition in assay [2] amounted to 0%. Moreover, the concentration for half-maximal inhibition (IC50) in assay [1] (read-out: IC50) worked out at 9.91 µM.
